Reference: ChEMBL document CHEMBL3352177, “C-glycoside mimetics inhibit glioma stem cell proliferation, migration, and invasion” (J Med Chem, 2014)
pIC50: −log10 of the molar value.

Columns and labels:
[1] = test system: A-431; experiment: Antiproliferative activity against human A431 cells after 48 to 72 hrs by MTT assay; assay type: functional, cell-based
Outline: (§1)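 MTT assay read 48 and 72 h after compound addition. Cell lines grown in DMEM with 10% heat-inactivated FCS, 2 mM L-glutamine, 1 mM sodium pyruvate; GBM stem cells grown as nonadherent neurospheres. IC50 by Hill equation fit; ≥3 independent experiments, each point repeated six times.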

[2] = Antiproliferative activity against human Caco2 cells after 48 to 72 hrs by MTT assay; assay type: functional, cell-based; conditions: Caco-2; outline: as §1
[3] = test system: MDA-MB-231; experiment: Antiproliferative activity against human MDA-MB-231 cells after 48 to 72 hrs by MTT assay; assay type: functional, cell-based; outline: as §1
[4] = test system: MDA-MB-435; experiment: Antiproliferative activity against human MDA-MB-435 cells after 48 to 72 hrs by MTT assay; assay type: functional, cell-based; outline: as §1
[5] = Antiproliferative activity against human HuH7 cells after 48 to 72 hrs by MTT assay; assay type: functional, cell-based; conditions: Huh-7; outline: as §1
[6] = Antiproliferative activity against mouse B16F10 cells after 48 to 72 hrs by MTT assay; assay type: functional, cell-based; conditions: B16-F10; outline: as §1
[7] = test system: DU-145; experiment: Antiproliferative activity against human DU145 cells after 48 to 72 hrs by MTT assay; assay type: functional, cell-based; outline: as §1
[8] = test system: C6; experiment: Antiproliferative activity against rat C6 cells after 48 to 72 hrs by MTT assay; assay type: functional, cell-based; outline: as §1
[9] = test system: SNB-75; experiment: Antiproliferative activity against human SNB75 cells after 48 to 72 hrs by MTT assay; assay type: functional, cell-based; outline: as §1
[10] = Antiproliferative activity against human Gli7 cells after 48 to 72 hrs by MTT assay; assay type: functional, cell-based; outline: as §1
[11] = Antiproliferative activity against human Gli4F11 cells after 48 to 72 hrs by MTT assay

Structure (SMILES)	pIC50 [1]	pIC50 [3]	pIC50 [4]	pIC50 [7]	pIC50 [2]	pIC50 [5]	pIC50 [6]	pIC50 [8]	pIC50 [9]	pIC50 [10]	pIC50 [11]
CC1(C)O[C@H]2[C@@H]([C@H]3COC(C)(C)O3)O[P@](=O)(c3ccccc3)[C@@H](O)[C@H]2O1	5.95	5.03	4.78	< 4.00	< 4.00	< 4.00	5.00	6.30	4.84	5.50	4.42
CC1(C)O[C@H]2[C@@H]([C@H]3COC(C)(C)O3)O[P@@](=O)(c3ccccc3)[C@@H](O)[C@H]2O1	6.01	5.22	4.96	< 4.00	< 4.00	< 4.00	4.99	< 4.00	4.87	5.43	5.07
CC1(C)O[C@@H]2[C@H](O1)[C@@H](O)[P@@](=O)(c1ccccc1)O[C@@H]2[C@H]1COC(C)(C)O1	6.11	5.25	4.94	< 4.00	< 4.00	< 4.00	4.98	< 4.00	4.79	5.24	4.94
CCCC[P@@]1(=O)O[C@H]([C@H]2COC(C)(C)O2)[C@@H]2OC(C)(C)O[C@@H]2[C@@H]1O	6.26	< 4.00	< 4.00	< 4.00	< 4.00	< 4.00	< 4.00	5.06	5.21	5.54	5.21
CC(=O)O[C@H]1[C@H]2OC(C)(C)O[C@H]2[C@@H]([C@H]2COC(C)(C)O2)O[P@]1(=O)c1ccccc1	< 4.00	< 4.00	< 4.00	< 4.00	< 4.00	< 4.00	< 4.00	4.99	5.86	5.44	5.06
CC1(C)O[C@H]2[C@@H]([C@H]3COC(C)(C)O3)O[P@](=O)(c3ccccc3)[C@@H](OC(=O)c3ccccc3)[C@H]2O1	5.36	5.94	6.18	< 4.00	< 4.00	< 4.00	4.87	5.07	5.02	5.71	5.49
CC1(C)O[C@H]2[C@@H]([C@H]3COC(C)(C)O3)O[P@](=O)(c3ccccc3)[C@@H](OS(C)(=O)=O)[C@H]2O1	5.31	5.46	5.71	< 4.00	< 4.00	4.62	5.68	5.95	5.20	5.57	5.17
CC1(C)O[C@H]2[C@@H]([C@H]3COC(C)(C)O3)O[P@](=O)(c3ccccc3)[C@@H](Oc3ccc([N+](=O)[O-])c([N+](=O)[O-])c3)[C@H]2O1	6.08	5.20	5.58	< 4.00	< 4.00	4.62	5.59	5.03	5.16	5.71	5.54
CC1(C)O[C@@H]2[C@H](O1)[C@@H](NCc1ccccc1)[P@](=O)(c1ccccc1)O[C@@H]2[C@H]1COC(C)(C)O1	5.33	5.38	5.40	< 4.00	< 4.00	4.62	5.69	4.83	5.29	5.34	5.55
CC(=O)N[C@@H]1[C@H]2OC(C)(C)O[C@H]2[C@@H]([C@H]2COC(C)(C)O2)O[P@@]1(=O)c1ccccc1	6.89	4.64	5.02	4.51	4.44	4.66	4.83	6.19	6.19	6.30	6.27

The next lines start with results.

pIC50 [1]	pIC50 [3]	pIC50 [4]	pIC50 [7]	Structure (SMILES)	pIC50 [2]	pIC50 [5]	pIC50 [6]	pIC50 [8]	pIC50 [9]	pIC50 [10]	pIC50 [11]
5.35	5.58	5.40	< 4.00	Cc1ccc(S(=O)(=O)O[C@H]2[C@H]3OC(C)(C)O[C@H]3[C@@H]([C@H]3COC(C)(C)O3)O[P@]2(=O)c2ccccc2)cc1	< 4.00	< 4.00	5.79	5.16	5.03	5.55	5.27
5.69	< 4.00	< 4.00	< 4.00	CC1(C)O[C@H]2[C@@H]([C@H]3COC(C)(C)O3)O[P@](=O)(c3ccccc3)[C@@H](Oc3ccc([N+](=O)[O-])cc3)[C@H]2O1	< 4.00	< 4.00	< 4.00	4.50	5.51	5.68	5.41
< 4.00	5.32	5.47	< 4.00	CC1(C)O[C@H]2[C@@H]([C@H]3COC(C)(C)O3)O[P@](=O)(c3ccccc3)[C@@H](Oc3ccc(N)cc3)[C@H]2O1	< 4.00	4.63	5.33	5.03	5.21	5.75	5.53
5.90	5.42	5.61	< 4.00	CC1(C)O[C@@H]2[C@H](O1)[C@@H](Nc1ccccc1)[P@](=O)(c1ccccc1)O[C@@H]2[C@H]1COC(C)(C)O1	< 4.00	4.62	5.71	4.99	5.00	5.74	5.57
5.33	5.43	5.58	< 4.00	Cc1ccc(N[C@@H]2[C@H]3OC(C)(C)O[C@H]3[C@@H]([C@H]3COC(C)(C)O3)O[P@@]2(=O)c2ccccc2)cc1	< 4.00	4.63	5.69	5.26	5.27	5.55	5.26
< 4.00	5.38	5.94	< 4.00	CC1(C)O[C@@H]2[C@H](O1)[C@@H](N)[P@](=O)(c1ccccc1)O[C@@H]2[C@H]1COC(C)(C)O1	< 4.00	4.79	5.99	4.61	5.53	5.89	5.86
